This is a sample that favours compounds with a hit; in the whole collection about 2.6% have one here.
NPY-Y2 antag: NPY-Y2 receptor antagonists, primary screen, cell-based; NPY-Y2 expressing cells, antagonist mode; inhibition, % at 2.7 µM; actives 0.99% (n = 140,000); in the data active means inhibition above about 17%;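 further: 0% = vehicle with agonist challenge and 100% = reference antagonist with challenge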
Target sequence (P49146 whole entry, looked up): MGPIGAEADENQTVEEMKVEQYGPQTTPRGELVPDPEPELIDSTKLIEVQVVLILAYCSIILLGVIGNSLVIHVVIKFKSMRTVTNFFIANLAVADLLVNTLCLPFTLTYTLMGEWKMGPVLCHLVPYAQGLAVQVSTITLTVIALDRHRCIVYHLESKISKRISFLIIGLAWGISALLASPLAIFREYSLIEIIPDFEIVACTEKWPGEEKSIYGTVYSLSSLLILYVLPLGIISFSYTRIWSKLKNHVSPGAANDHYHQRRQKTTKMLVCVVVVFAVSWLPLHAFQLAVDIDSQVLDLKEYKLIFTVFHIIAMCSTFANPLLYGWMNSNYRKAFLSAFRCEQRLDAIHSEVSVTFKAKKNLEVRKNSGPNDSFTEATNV
NPY1 pot ag: NPY-Y1 receptor potentiators or agonists, primary screen, cell-based; Neuropeptide Y receptor type 1 (Homo sapiens), P25929; NPY-Y1 expressing cells, potentiator/agonist activation; activation, % at 3.6 µM; actives 0.37% (n = 220,000); AID 1304, 2008; in the data active means activation above about 33%, passing the limit was not always enough;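 further: cells stimulated with NPY at EC10 then isoproterenol at EC100; 0% = low agonist plus stimulus and 100% = saturating agonist plus stimulus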
Target sequence (P25929 whole entry, looked up): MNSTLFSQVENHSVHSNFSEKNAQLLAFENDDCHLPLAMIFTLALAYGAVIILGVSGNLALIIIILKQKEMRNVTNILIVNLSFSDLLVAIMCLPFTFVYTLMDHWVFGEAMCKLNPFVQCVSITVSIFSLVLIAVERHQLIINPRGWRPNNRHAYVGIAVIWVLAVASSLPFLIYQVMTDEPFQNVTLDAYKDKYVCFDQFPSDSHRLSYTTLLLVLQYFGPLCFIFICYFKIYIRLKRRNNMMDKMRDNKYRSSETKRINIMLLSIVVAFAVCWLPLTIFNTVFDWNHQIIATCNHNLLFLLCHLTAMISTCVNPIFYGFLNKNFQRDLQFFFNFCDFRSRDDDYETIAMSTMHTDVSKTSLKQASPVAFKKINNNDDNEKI
MT stabilizer: microtubule stabilizers in HeLa cells, primary screen, imaging, high-content imaging; HeLa tubulin immunostaining HCS, 24 h; share of cells brighter than vehicle mean+2SD; % tubulin-high responders, % at 10 µM; actives 0.83% (n = 200,000); AID 2205, 2009;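 active means plate Z-score above 3 for both tubulin-high and condensed-nucleus cell shares, with cell loss under 80%, at 10 µM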;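 further: anti alpha tubulin signal scored within the nucleus-defined area of each cell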
NPY-Y2 PAM-ag: NPY-Y2 potentiators or agonists, primary screen, cell-based; Neuropeptide Y receptor type 2 (Homo sapiens), P49146; activation, % at 3.6 µM; cells expressing NPY-Y2, potentiator/agonist read-out; AID 1359, 2008; actives 0.45% (n = 220,000); in the data active means activation above about 27%;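 further: cells stimulated with NPY near EC25 plus isoproterenol at EC100; 0% = vehicle plus submaximal agonist and 100% = vehicle plus saturating agonist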
NPY-Y1 antag: NPY-Y1 receptor antagonists, primary screen, cell-based | inhibition, % at 3.6 µM | actives 1% (n = 200,000) | AID 1040, 2008 | HEK293-CNG Y1 cells, membrane potential fluorescence; NPY at EC95, then isoproterenol;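 active means inhibition above the campaign mean inhibition of all tested compounds plus 3 SD, cut at about 20% in these data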;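 further: 0% = DMSO wells given NPY plus isoproterenol and 100% = isoproterenol alone without NPY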
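Material: HEK293 Y1/CNG channel cell line | Also added: NPY (25 nM), isoproterenol (1 µM), Ro 20-1724 (25 µM) | Compound: One concentration, 3.6 µM, in 0.4% DMSO | Schedule: 3 h dye uptake, 1 h room-temperature compound, 45 min post-isoproterenol | Signal: Membrane-potential fluorescent dye readout | Read-out: % inhibition of NPY effect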
bCat nuc transl: modulators of beta-catenin nuclear translocation, primary screen, imaging, HeLa cells, immunofluorescence, high-content. nuclear translocation activity, % at 5 µM. actives 0.3% (n = 190,000);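 active means nuclear translocation activity above 50% at 5 µM, with a well cell count of 50 or more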;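 further: per-cell ratio of nuclear to cytoplasmic median beta-catenin stain intensity; plate controls were DMSO negative control for no effect and GSK-3 inhibitor IX positive control for full effect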
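Assay system: human HeLa cells, native beta-catenin; doses: 5 µM primary, 0.02–20 µM confirmation; incubation: compound treatment 24 h, 37°C, 5% CO2; technique: fluorescence imaging of beta-catenin antibody stain plus DAPI; measure: % activation, nuclear-to-cytoplasmic median beta-catenin signal ratio per cell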
NPY-Y2 pot conf: NPY-Y2 potentiators or agonists, confirmation, cell-based; cell-based NPY-Y2 potentiator/agonist assay; activation, % at 3.6 µM; shares compounds with NPY-Y2 PAM-ag; actives 20% (n = 450); in the data active means activation above about 33%
NPY-Y1 potentiator: NPY-Y1 potentiators or agonists, counter-screen for NPY-Y2 potentiator project, cell-based, fluorescence. shares compounds with NPY-Y2 PAM-ag. Y1 HEK293-CNG cells, membrane potential fluorescence. activation, % at 3.6 µM. actives 20% (n = 450); in the data active means activation above about 45%;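 further: cells stimulated with submaximal NPY then isoproterenol with phosphodiesterase inhibitor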
NPY-Y1 ag 2: NPY-Y1 direct agonists, selectivity assay for NPY-Y2 potentiator project, cell-based, fluorescence. shares compounds with NPY-Y2 PAM-ag. HEK293 Y1-CNGC, membrane potential fluorescence, agonism. activation, % at 3.6 µM. actives 37% (n = 450). AID 1702, 2009;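 active means activation above the mean of DMSO-only control wells plus 3 SD, cut at about 18% in these data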;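 further: cells stimulated with 1 µM isoproterenol plus the PDE inhibitor Ro 20-1724; 0% = isoproterenol with DMSO and no NPY and 100% = 40 nM NPY; Y1 agonists lower the membrane potential dye signal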
CNGC inhibitor: CNGC cAMP sensor activity inhibitors, counter-screen for NPY-Y2 potentiator project, cell-based, HEK293-CNG parental, membrane potential fluorescence; shares compounds with NPY-Y2 PAM-ag; isoproterenol cAMP; inhibition, % at 3.6 µM; actives 32% (n = 450); AID 1703, 2009;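 active means inhibition above the control-well mean plus 3 SD of those wells, cut at about 22% in these data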;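 further: 0% = DMSO with isoproterenol and 100% = DMSO without isoproterenol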
Y2 agonist ctr: NPY-Y2 direct agonists, counter-screen for NPY-Y2 potentiator project, cell-based, fluorescence; shares compounds with NPY-Y2 PAM-ag; HEK293 Y2/CNGC cells, membrane potential fluorescence, agonist mode; activation, % at 3.6 µM; actives 56% (n = 450);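 active means activation above the mean of solvent-only control wells plus 3 SD, cut at about 10% in these data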;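 further: cells stimulated by isoproterenol with no NPY added so direct agonism is tested; 0% = DMSO with isoproterenol alone and 100% = NPY at EC100 plus isoproterenol; agonism lowers probe fluorescence through less cAMP and CNG channel opening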
* hit, by the source's call; · = no result shown.

SMILES	NPY-Y2 antag	NPY1 pot ag	MT stabilizer	NPY-Y2 PAM-ag	NPY-Y1 antag	bCat nuc transl	NPY-Y2 pot conf	NPY-Y1 potentiator	NPY-Y1 ag 2	CNGC inhibitor	Y2 agonist ctr
C=CCN(C(=O)CSc1nc2ccsc2c(=O)n1Cc1ccccn1)c1ccccc1	·	6.8	4.7	2.6	1.6	-1.8	·	·	·	·	·
C=CCOC(=O)C1=C(C)NC(=S)C(C#N)(CC=C)C1c1ccccc1Cl (centres undefined)	·	9.9	·	-11.8	·	-2.1	·	·	·	·	·
Nc1c(-c2ccccc2)c(CSc2nc3ccccc3[nH]2)nn1-c1cccc(Cl)c1	-0.6	7.2	3.1	31.6*	4.9	2.4	38.8*	36.3	35.6*	27.6*	56.5*
COc1ccc(S(=O)(=O)N(CC(=O)NC2CC2)c2ccc(C)cc2)cc1OC	2.2	-13.3	1.4	3.6	-1.1	-0.1	·	·	·	·	·
Nc1c(-c2ccccc2)c(CSc2nc3ccccc3[nH]2)nn1-c1ccc(Cl)cc1	1.6	12.7	1.9	28.9*	2.6	-1.4	32.6	29.1	16.8	20.7	33.0*
Cc1ccc(-n2c(-c3ccccc3)c[n+]3c2CCC3)cc1	·	-2.7	4.2	-4.0	-3.7	0.5	·	·	·	·	·
N#C/C(=N\Nc1ccc(Cl)cc1)C(N)=S	·	38.0	·	54.0*	·	-0.3	1.9	-4.9	-8.7	-6.3	2.8
CCSc1nnc(NC(=O)COc2ccc(Cl)cc2)s1	·	6.4	3.5	3.4	3.3	-2.0	·	·	·	·	·
COc1ccccc1NS(=O)(=O)c1cccc(-n2c(O)c(C=Nc3ccccc3C(=O)O)c3ccccc3c2=O)c1	·	32.4	·	45.0*	·	-1.9	27.9	35.4	34.3*	15.8	30.1*
Fc1ccc(NC(=S)N2CCCN(c3ccc(C(F)(F)F)cn3)CC2)c(F)c1	·	23.8	·	42.9*	·	0.5	1.6	-35.0	-23.9	-11.1	7.8
Cn1c(/C=N/Nc2nc3ccccc3[nH]2)nc2ccccc21	·	0.7	1.1	1.8	1.0	-2.1	·	·	·	·	·
CCCCc1c(C)nc2ccccc2c1SCCC(=O)O	·	-4.8	3.8	17.8	-1.4	-3.9	·	·	·	·	·
COc1cc(C(C(=O)NC2CCCCC2)N(CCN2CCOCC2)C(=O)C2COc3ccccc3O2)cc(OC)c1OC (centres undefined)	·	-1.2	1.6	-8.9	0.3	-1.2	·	·	·	·	·
O=C(CCl)NC(=O)NC12CC3CC(CC(C3)C1)C2	1.4	30.8	2.7	40.8*	-12.9	0.8	27.6	49.2*	34.6*	9.8	26.6*
Cc1ccccc1C1CC(c2ccccc2)Nc2ncnn21 (centres undefined)	4.4	-12.3	3.4	-5.6	6.4	·	·	·	·	·	·
CCN(CC)c1ccc2cc(-c3nc4ccccc4[nH]3)c(=O)oc2c1	0.2	-6.1	18.4	7.5	8.5	0.8	·	·	·	·	·
CC1=NOC(=O)/C1=C\c1ccc(-c2cccc(Cl)c2)o1	3.9	22.2	3.1	-11.1	7.3	-0.8	·	·	·	·	·
CCCCOC(=O)Sc1nc2ccccc2o1	2.7	-7.3	4.3	-9.6	0.5	0.3	·	·	·	·	·
N#C/C(=N\Nc1ccc(Cl)cc1)C(=O)c1ccsc1	·	36.0	·	58.5*	·	6.0	13.2	-10.5	-5.2	-0.6	6.2
COc1ccc2nc(NC(=O)CSc3nccc(C)n3)sc2c1	-6.3	19.7	2.1	35.0*	-10.4	-1.6	24.6	45.9*	53.3*	39.9*	51.4*
COC(=O)c1ccc(COc2ccc(C)cc2[N+](=O)[O-])o1	·	20.2	·	56.1*	·	-1.4	6.5	-10.3	-15.3	-9.7	6.0
Oc1oc(-c2cccc3ccccc23)nc1C=NCc1ccccc1	2.6	1.8	3.0	-3.9	-7.7	·	·	·	·	·	·
O=C(CN(c1cccc(C(F)(F)F)c1)S(=O)(=O)c1ccc(Cl)c([N+](=O)[O-])c1)NCc1ccc(F)cc1	-3.0	39.4	2.5	35.5*	-11.5	1.0	67.8*	84.7*	85.2*	64.0*	79.0*
CCOC(=O)c1c(NC(=O)C2CCCCC2C(=O)O)sc2c1CCCCC2 (centres undefined)	·	-18.9	1.7	22.4	2.6	-3.4	·	·	·	·	·
N#Cc1c(Cl)nsc1NN	·	22.3	8.1	30.9*	1.4	-0.1	16.8	27.2	27.2*	15.1	30.1*
SMILES	NPY-Y2 antag	NPY1 pot ag	MT stabilizer	NPY-Y2 PAM-ag	NPY-Y1 antag	bCat nuc transl	NPY-Y2 pot conf	NPY-Y1 potentiator	NPY-Y1 ag 2	CNGC inhibitor	Y2 agonist ctr
O=S(=O)(c1ccccc1)N1CCN(C2CCCCCCC2)CC1	3.2	2.3	3.9	-9.1	6.9	·	·	·	·	·	·
O=C(Nc1ccccc1Cl)c1cccc(NS(=O)(=O)c2ccccc2)c1	0.4	17.6	1.7	9.9	-2.1	-1.0	·	·	·	·	·
COC(=O)c1sccc1NS(=O)(=O)c1ccc(OC)cc1	-0.1	-34.8	13.2	31.2*	4.0	-0.5	-4.7	-8.1	-8.1	-9.0	5.0
CSc1ncccc1C(=O)Nc1ccc2nc(C)sc2c1	·	20.3	·	105.1*	·	0.0	-4.8	0.0	-2.4	1.2	-4.7
CCc1noc(C)c1C(=O)Nc1ncc(C)s1	1.9	25.4	2.9	31.9*	-1.2	1.6	-0.8	2.6	-1.1	2.4	-0.7
FC(F)(F)c1cnc(NNC(=S)Nc2ccc(Cl)cc2)c(Cl)c1	5.3	38.0	3.7	41.9*	-5.2	0.7	8.3	-26.5	-14.3	-7.4	16.3*
CCn1nc([N+](=O)[O-])c(C(C#N)c2nc3ccccc3n2C)c(Cl)c1=O (centres undefined)	2.9	-6.9	2.4	8.5	0.1	-4.7	·	·	·	·	·
O=C(COc1ccc(Cl)cc1)Nc1ncc([N+](=O)[O-])s1	·	-0.6	3.2	39.6*	4.3	0.6	3.6	-6.1	-10.9	-4.4	10.3*
O=C(Nc1nonc1NC(=O)c1cccs1)c1cccs1	·	-13.4	2.9	31.4*	5.8	1.1	-6.3	-17.9	-18.4	-9.1	3.7
CCC(Cc1ccccc1)NC(=O)CCn1cccc1 (centres undefined)	3.0	-8.6	1.0	6.5	-1.1	-1.4	·	·	·	·	·
COc1ccc(Cn2c(O)c(C=Nc3ccccc3C(=O)O)c3ccccc3c2=O)cc1	·	47.3	·	54.1*	·	0.2	17.3	29.2	28.4*	4.3	27.1*

Bioassay records deposited in PubChem by several laboratories.
